This note sets out measurements from article PMC3268818 (Journal of Molecular Biology, 2011).

A short description of series [1]: SEC-coupled analytical light scattering. Type of series: physicochemical, human. To be noted: for oligomeric state in solution / Mw/Mn / Rg/Rh / dimer fraction / approximate mass of higher-order oligomer: ALS; for oligomeric state in solution / Rh / Mn / Mw/Mn / Mw / Rg / Rg/Rh / dimer fraction: pH 8, 10°C; for Rh: hydrodynamic radius, ALS (DLS); for Rh / Mn / Mw / Rg: at least three independent measurements; for Rh / Mn / Mw/Mn / Mw / Rg / Rg/Rh: ± one standard deviation; for Mn: number-average molar mass; for Mn / Mw / Rg: ALS (SLS); for Mw/Mn: polydispersity; for Mw: weighted-average molar mass; for Rg: radius of gyration; for Rg/Rh: shape ratio. The procedure, abridged:
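His-tagged human BclXL (residues 1–233 or 1–200) was expressed in E. coli and purified by Ni-NTA then SEC. It was run at 10–50μM starting concentration in 50mM sodium phosphate, 100mM NaCl, 1mM EDTA, 5mM β-mercaptoethanol, pH 8.0, on Superdex 200 at 1ml/min and 10°C. Mw, Mn and Rg came from triple-angle SLS (Zimm fit); Rh came from DLS at 90° (Stokes-Einstein). n≥3, ±SD.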

Series [2] deals with BclXL_FL. Description: DSC thermal stability of BclXL_FL. Particulars: BclXL_FL alone, 50mM Sodium phosphate, pH 8.0, 10–50μM protein, 40–120°C, 1°C/min, 3atm, repeated at least three times. The format is physicochemical, human.
Series [3] concerns BclXL_FL. Put plainly: Steady-state fluorescence. The arrangement: species or system human. To be noted: BclXL_FL alone, 5μM; SSF, excitation 290nm, pH 8.0, 25 °C.
Series [4] has as its system BclXL_FL. Description: TEM of negatively-stained BclXL_FL. The arrangement: species or system human. Particulars: 25μM BclXL_FL alone; 50mM Sodium phosphate, pH 8.0, negative staining. The procedure, abridged: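 Full-length His-tagged human BclXL (residues 1–233) was expressed in E. coli and purified by Ni-NTA and SEC. It was imaged at 25μM, alone or with a 10-molar excess of a 20-mer BH3 peptide, in 50mM sodium phosphate pH 8.0. Samples were negatively stained and viewed by TEM at 80kV and 105,000 magnification.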

As for “BclXL_FL: Full-length BclXL (residues 1–233), human, with an N-terminal His-tag, expressed in Escherichia coli”, in series [1], the “oligomeric state in solution” value is listed as “predominantly associates into higher-order oligomers” and the dimer fraction result is “minor fraction”. In series [1] (Dimer), the Rh came out at 47 ± 2 Å, the Mn amounted to 61 ± 3 kD, the Mw/Mn is 1.01 ± 0.01 and the Mw was found to be 62 ± 3 kD. In series [1] (Monomer), this substance had a Rh of 36 ± 1 Å, a Mn of 31 ± 1 kD and a Mw/Mn of 1.00 ± 0.01. In series [1] (Multimer), this substance yielded a Rh of 99 ± 2 Å, a Mn of 321 ± 25 kD, a Mw/Mn of 1.14 ± 0.02 and a Rg of 107 ± 4 Å. Moreover, in series [1] (Multimer), the Rg/Rh came out at 1.10 ± 0.01 and the Mw was found to be 361 ± 26 kD. Moreover, in series [1] (Polymer), the Rh came out at 175 ± 6 Å, the Mn worked out at 3134 ± 147 kD, the Rg stood at 198 ± 8 Å and the Rg/Rh was 1.13 ± 0.02. In addition, the Mw in series [1] (Polymer) was 3355 ± 188 kD. The “oligomer equilibrium on SEC re-analysis” value in series [1] (SEC-resolved fractions re-analyzed on SEC column) is reported as “reversible monomer-dimer-multimer-polymer equilibrium”. Moreover, the “approximate mass of higher-order oligomer” value in series [1] (multimer) was ~ 300 kD. Further, in series [1] (polymer), the “approximate mass of higher-order oligomer” value is recorded as ~ 3000 kD. Moreover, in series [2], the “melting temperature (Tm)” value was over 120 °C. For the same substance, the “intrinsic fluorescence relative to BclXL_dTM” value in series [3] is on record as “much higher than that observed for the BclXL_dTM construct”. In series [4], the TEM appearance entry is on record as “rod-like appearance in solution”.
For the substance “BclXL_dTM: BclXL in which the TM domain is deleted (residues 1–200), human, with an N-terminal His-tag, expressed in Escherichia coli”, in series [1], the “oligomeric state in solution” value is given as “largely monomeric in solution” and the dimer fraction result is reported as “minor fraction”. In series [1] (Dimer), this substance registered a Rh of 41 ± 3 Å, a Mn of 54 ± 2 kD, a Mw/Mn of 1.00 ± 0.01 and a Mw of 54 ± 2 kD. For the same substance, in series [1] (Monomer), the Rh is reported as 33 ± 2 Å, the Mn is reported as 28 ± 2 kD and the Mw/Mn came out at 1.00 ± 0.00.
